In experiment [1] the test system is HepG2. The experiment in a line: Compound is evaluated for relative potency versus gamma-tocotrienol at 4 (h) time point in HepG2 cells. Format: functional, Homo sapiens.
For experiment [2], the species on record is Rattus norvegicus. The experiment can be described thus: Compound is evaluated for the inhibition of cholesterol biosynthesis in rat hepatocytes at a concentration of 41 (micro g/mL). Format: functional, Hepatocyte.
The test system of experiment [3] is HepG2. The experiment in a line: Compound is evaluated for relative potency versus gamma-tocotrienol at 2 (h) time point in HepG2 cells. Format: functional, Homo sapiens.
In experiment [4] the test system is HepG2. The experiment can be described thus: Compound evaluated for percent inhibition of cholesterol synthesis from [14C]acetate in HepG2 cell. Details: concentration or dose not given beside the values. Format: functional, Homo sapiens.
In experiment [5] the test system is HepG2. The experiment in a line: Compound is evaluated for the inhibition of cholesterol synthesis in HepG2 cells for an incubation time of 4 (h). Format: functional, cell-based. To be noted: Homo sapiens. The gist of the method: (§1)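 HepG2 cells were grown in RPMI-1640 with 10% FBS. At about 70% confluence they were switched to 7% lipid-depleted serum for 16 h. Compound in DMSO (0.5% v/v final) was added for the stated time. A [2-14C]acetate pulse over the final 60 min measured incorporation into digitonin-precipitable sterols. IC50 came from linear regression of at least four concentrations, each in duplicate.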

Experiment [6] concerns HepG2. The experiment can be described thus: Compound is evaluated for the inhibition of cholesterol synthesis in HepG2 cells for an incubation time of 2 (h). Format: functional, cell-based. The following applies: Homo sapiens. The gist of the method: as §1
In experiment [7] the test system is HepG2. The experiment in a line: Compound is evaluated for relative potency versus gamma-tocotrienol at 6 (h) time point in HepG2 cells. Format: functional, Homo sapiens.
The subject of experiment [8] is HepG2. The experiment can be described thus: Compound is evaluated for the inhibition of cholesterol synthesis in HepG2 cells for an incubation time of 6 (h). Format: functional, cell-based. To be noted: Homo sapiens. Put shortly:
as §1

The species named for experiment [9] is Rattus norvegicus. The experiment in a line: Compound is evaluated for the inhibition of cholesterol biosynthesis in rat hepatocytes at a concentration of 210 (micro g/mL). Format: functional, Hepatocyte.
Experiment [10] has as its system HepG2. The experiment in a line: Compound evaluated for percent inhibition of cholesterol synthesis from HMG-CoA Reductase in HepG2 cell. Format: functional, Homo sapiens.
For experiment [11], the species on record is Rattus norvegicus. The experiment can be described thus: Compound was evaluated for percent inhibition of cholesterol biosynthesis in primary rat hepatocytes at a concentration of 2200 ug/mL (pre-incubated for 45 min). Format: functional. To be noted: Hepatocyte.
Experiment [12] is filed under the species Rattus norvegicus. The experiment can be described thus: Inhibitory concentration required to inhibit cholesterol biosynthesis in rat hepatocytes. Format: functional, Hepatocyte.
The species named for experiment [13] is Rattus norvegicus. The experiment in a line: Compound was evaluated for percent inhibition of cholesterol biosynthesis in primary rat hepatocytes at a concentration of 275 ug/mL (pre-incubated for 45 min). To be noted: Hepatocyte. Format: functional.
The species named for experiment [14] is Rattus norvegicus. The experiment can be described thus: Compound was evaluated for percent inhibition of cholesterol biosynthesis in primary rat hepatocytes at a concentration of 1100 ug/mL (pre-incubated for 45 min). Format: functional. The following applies: Hepatocyte.
The species entered for experiment [15] is Rattus norvegicus. The experiment in a line: Compound was evaluated for percent inhibition of cholesterol biosynthesis in primary rat hepatocytes at a concentration of 138 ug/mL (pre-incubated for 45 min). Format: functional. To be noted: Hepatocyte.
For experiment [16], the species on record is Rattus norvegicus. The experiment in a line: Compound was evaluated for percent inhibition of cholesterol biosynthesis in primary rat hepatocytes at a concentration of 550 ug/mL (pre-incubated for 45 min). Format: functional. The following applies: Hepatocyte.

Consider `CC(C)=CCC/C(C)=C/CC/C(C)=C/CCC1(C)CCc2c(C)c(O)c(C)c(C)c2O1` (racemic), for which the Relative potency in experiment [1] was 0.03; in experiment [3] it was 0.016; in experiment [7], 0.027. For the same molecule, the Inhibition was 4% in experiment [2], 21% in experiment [4], 17% in experiment [9] and 19% in experiment [10]. Moreover, the IC50 in experiment [5] amounted to 94 µM; in [6], 380 µM; in experiment [8] it was 110 µM.
Consider `CC(C)=CCC/C(C)=C/CC/C(C)=C/CCC1(C)CCc2cc(O)ccc2O1` (racemic), for which the Inhibition came to 63% in experiment [4] and 56% in [10].
`CC(C)=CCC/C=C/CCC1(C)CCc2cc(O)c(C)c(C)c2O1` (stereo unspecified) gave an Inhibition in experiment [4] of 38%.
Take `CC(C)=CCC/C(C)=C/CC/C(C)=C/CC[C@]1(C)CCc2cc(O)ccc2O1` (mixture of isomers): in [11], the inhibition at 2200 µg/mL was determined as 70%. In experiment [12], this molecule came in with an Inhibition of 31%. The inhibition at 275 µg/mL in experiment [13] came to 38%. Further, 1100 µg/mL produced 60% inhibition in [14]. This molecule also registered an IC50 in experiment [15] of 600 µg/mL. In addition, in [16], at 550 µg/mL the inhibition was 45%.
As for `Cc1c(O)cc2c(c1C)OC(C)(CCCC(C)CCCC(C)CCCC(C)C)CC2` (stereo unspecified), the Inhibition in [4] came to 3%; in [10], 0%.

The Inhibition is the drop in the measured response relative to a control, in per cent. As a reminder, the IC50 is the concentration needed to halve the response being measured. The term inhibition denotes the change of the read-out against control, counted positive when it falls.

These data come from ChEMBL document CHEMBL1125298, “Hypocholesterolemic activity of synthetic and natural tocotrienols” (J Med Chem, 1992).
